How the values were obtained:
[1] = target: Muscarinic acetylcholine receptor (Rattus norvegicus) (UniProt P08482+P08483+P08485+P08911+P10980); test: Displacement of [3H]-QNB from muscarinic receptor in rat brain cortical membranes at 30 uM after 60 mins by liquid scintillation counting; assay type: cell membranes; conditions: Membrane
Method in brief: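 Cortical membranes, 150 µg protein, with 0.1 nM [3H]-QNB in 50 mM Tris-HCl pH 7.4 at room temperature for 60 min. Non-specific binding was defined with atropine sulfate. Samples were diluted with cold 5 mM Tris-HCl, vacuum-filtered on glass fibre filters and counted by liquid scintillation.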

[2] = target: T1, Alpha-1B adrenergic receptor (Rattus norvegicus, UniProt P15823); test: Displacement of [3H]-[…] from alpha1B adrenoreceptor in rat liver membranes after 45 mins by liquid scintillation counting; assay type: cell membranes, Membrane
T1 sequence (P15823 whole entry): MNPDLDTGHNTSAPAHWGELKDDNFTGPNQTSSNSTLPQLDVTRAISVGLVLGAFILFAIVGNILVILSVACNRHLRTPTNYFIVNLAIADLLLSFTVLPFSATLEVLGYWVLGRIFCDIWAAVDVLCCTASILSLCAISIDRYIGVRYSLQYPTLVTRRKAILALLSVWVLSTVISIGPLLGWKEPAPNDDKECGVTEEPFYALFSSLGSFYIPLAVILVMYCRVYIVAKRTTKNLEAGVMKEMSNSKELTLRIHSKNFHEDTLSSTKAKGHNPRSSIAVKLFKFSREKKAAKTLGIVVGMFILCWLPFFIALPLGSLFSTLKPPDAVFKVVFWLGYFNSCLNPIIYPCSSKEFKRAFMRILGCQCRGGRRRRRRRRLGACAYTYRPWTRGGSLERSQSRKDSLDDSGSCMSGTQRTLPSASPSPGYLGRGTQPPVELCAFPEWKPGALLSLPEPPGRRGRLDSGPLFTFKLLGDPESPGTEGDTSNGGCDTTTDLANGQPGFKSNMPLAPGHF

[3] = target: T2, 5-hydroxytryptamine receptor 2C (Homo sapiens, UniProt P28335); test: Displacement of [3H]-mesulergine from human 5HT2C receptor after 60 mins by liquid scintillation counting
T2 sequence (P28335 whole entry): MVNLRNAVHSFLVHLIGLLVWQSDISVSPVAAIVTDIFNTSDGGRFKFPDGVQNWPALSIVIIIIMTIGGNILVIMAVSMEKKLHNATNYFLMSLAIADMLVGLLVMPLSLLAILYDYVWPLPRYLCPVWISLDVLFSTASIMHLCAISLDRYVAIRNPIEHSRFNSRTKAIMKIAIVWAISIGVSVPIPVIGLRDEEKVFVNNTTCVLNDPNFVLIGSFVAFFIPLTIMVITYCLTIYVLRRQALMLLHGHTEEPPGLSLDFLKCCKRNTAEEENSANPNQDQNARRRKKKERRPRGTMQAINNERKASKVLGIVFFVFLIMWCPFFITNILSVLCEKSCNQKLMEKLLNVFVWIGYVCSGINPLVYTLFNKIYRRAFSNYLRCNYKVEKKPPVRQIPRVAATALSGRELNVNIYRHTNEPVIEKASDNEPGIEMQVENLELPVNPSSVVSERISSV

[4] = target: T3, 5-hydroxytryptamine receptor 1A (Rattus norvegicus, UniProt P19327); test: Displacement of [3H]-8-OH-DPAT from 5HT1A receptor in rat brain hippocampal membranes after 15 mins by liquid scintillation counting; assay type: cell membranes, Membrane
T3 sequence (P19327 whole entry): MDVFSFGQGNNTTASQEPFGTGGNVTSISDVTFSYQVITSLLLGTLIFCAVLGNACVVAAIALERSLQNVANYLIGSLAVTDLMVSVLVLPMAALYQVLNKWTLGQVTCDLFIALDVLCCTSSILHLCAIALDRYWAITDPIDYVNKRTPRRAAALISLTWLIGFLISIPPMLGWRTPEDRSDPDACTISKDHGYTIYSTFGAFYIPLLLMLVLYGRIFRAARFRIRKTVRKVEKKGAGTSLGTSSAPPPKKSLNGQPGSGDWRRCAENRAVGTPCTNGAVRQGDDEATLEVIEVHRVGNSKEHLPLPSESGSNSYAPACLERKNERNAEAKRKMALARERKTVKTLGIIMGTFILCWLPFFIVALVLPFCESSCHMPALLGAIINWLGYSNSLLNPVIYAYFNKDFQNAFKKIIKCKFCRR
Method in brief: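 Hippocampal membranes, 40 µg protein, incubated with 1 nM [3H]-8-OH-DPAT at 37 °C for 15 min under yellow light. Buffer was 50 mM Tris-HCl pH 7.4 with 1 mM CaCl2, 1 mM MnCl2 and pargyline. Filters were soaked in 0.5% polyethyleneimine. IC50 came from nonlinear regression fitted with one or two sites. Ki by Cheng-Prusoff, using Kd from saturation experiments.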

[5] = target: T4, D(4) dopamine receptor (Homo sapiens, UniProt P21917); test: Displacement of [3H]-YM-09151-2 from human D4 receptor after 120 mins by liquid scintillation counting
T4 sequence (P21917 whole entry): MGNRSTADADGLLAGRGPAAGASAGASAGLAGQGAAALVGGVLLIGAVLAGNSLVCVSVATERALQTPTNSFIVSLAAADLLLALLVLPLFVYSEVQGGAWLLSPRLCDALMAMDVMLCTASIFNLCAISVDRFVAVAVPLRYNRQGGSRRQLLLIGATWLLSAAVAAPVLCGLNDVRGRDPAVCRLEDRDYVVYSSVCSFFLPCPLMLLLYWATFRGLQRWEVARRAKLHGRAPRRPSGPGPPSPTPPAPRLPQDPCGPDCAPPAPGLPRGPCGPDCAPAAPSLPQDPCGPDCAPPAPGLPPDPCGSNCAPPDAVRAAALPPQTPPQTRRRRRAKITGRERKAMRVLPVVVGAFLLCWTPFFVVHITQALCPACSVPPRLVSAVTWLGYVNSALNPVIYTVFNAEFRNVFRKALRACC

[6] = target: D(2) dopamine receptor (Rattus norvegicus, UniProt P61169); test: Displacement of [3H]-YM-09151-2 from D2 receptor in rat brain striatal membranes after 60 mins by liquid scintillation counting; assay type: cell membranes, Membrane
Chain of D(2) dopamine receptor (P61169 whole entry): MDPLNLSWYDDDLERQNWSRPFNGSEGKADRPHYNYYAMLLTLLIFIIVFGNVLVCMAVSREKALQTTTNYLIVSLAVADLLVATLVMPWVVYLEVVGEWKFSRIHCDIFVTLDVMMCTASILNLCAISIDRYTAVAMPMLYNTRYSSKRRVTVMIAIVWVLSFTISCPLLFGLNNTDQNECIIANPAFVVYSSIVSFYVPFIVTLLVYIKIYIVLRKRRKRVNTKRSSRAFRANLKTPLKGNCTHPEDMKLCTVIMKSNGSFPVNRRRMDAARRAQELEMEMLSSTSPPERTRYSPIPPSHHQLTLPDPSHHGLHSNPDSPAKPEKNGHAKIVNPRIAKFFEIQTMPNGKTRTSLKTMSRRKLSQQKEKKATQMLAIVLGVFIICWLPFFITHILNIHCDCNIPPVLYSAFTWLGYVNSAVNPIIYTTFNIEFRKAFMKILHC

Structure (SMILES)	inhibition [1]	Ki [2]	Ki [3]	Ki [4]	Ki [5]	Ki [6]
Clc1ccc(-n2cc(CCCCN3CCN(c4ccccc4)CC3)cn2)cc1	2%	570 nM	5900 nM	90 nM	800 nM	250 nM
Clc1ccc(-n2cc(COCCCN3CCN(c4ccccc4)CC3)cn2)cc1	28%	400 nM	2800 nM	310 nM	1500 nM	790 nM
Clc1ccc(-n2cc(COCCN3CCN(c4ccccc4)CC3)cn2)cc1	11%	850 nM	8100 nM	110 nM	100 nM	1900 nM
Clc1ccc(-n2cc(CCCCCN3CCN(c4ccccc4)CC3)cn2)cc1	26%	380 nM	7800 nM	160 nM	1180 nM	490 nM

Further molecules by falling Ki [2], results first:

inhibition [1]	Ki [2]	Ki [3]	Ki [4]	Ki [5]	Ki [6]	Structure (SMILES)
22%	2600 nM	8630 nM	220 nM	180 nM	390 nM	Clc1ccc(-n2cc(CN3CCN(c4ccccc4)CC3)cn2)cc1
39%	700 nM	5100 nM	180 nM	330 nM	680 nM	Clc1ccc(-n2cc(CCCN3CCN(c4ccccc4)CC3)cn2)cc1

From ChEMBL document CHEMBL2412990, “Synthesis and pharmacological evaluation of new N-phenylpiperazine derivatives designed as homologues of the antipsychotic lead compound LASSBio-579” (Eur J Med Chem, 2013)
